Calls of active or inactive are those of the source. The rule behind the calls is not given here.
Columns and labels:
[1] = system: Trypanosoma brucei brucei; test: Antitrypanosomal activity against Trypanosoma brucei brucei BF427 assessed as growth inhibition measured after 48 hrs by Alamar blue assay; assay type: functional; conditions: BF427, 48 h
How it was run: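 Bloodstream-form parasites in HMI-9 medium are exposed to serial compound dilutions in triplicate. Viability is read with Alamar Blue at 48 h. EC50 and EC90 come from nonlinear regression. Pentamidine isethionate is the control.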

[2] = Cmax in mouse brain at 50 mg/kg, po administered as single dose via gavage by liquid chromatography/tandem mass spectrometric analysis; assay type: ADME, organism-based; design: dose 50 mg/kg, route oral
How it was run: (§1)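 Time course after a single 50 mg/kg oral dose in 5% DMSO/7% Tween 80/3% EtOH in 0.9% saline. Mice are sacrificed in groups of three at 1, 4, 8 and 24 h. Plasma is separated by centrifugation and brain homogenized in acetonitrile, both measured by LC-MS/MS. Brain values are corrected for 3% v/w blood. Lower limit of quantitation 0.010 μM. Values are means ± SEM.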

[3] = Drug level in mouse brain at 50 mg/kg, po administered as single dose via gavage measured at 4 hrs post dose by liquid chromatography/tandem mass spectrometric analysis; assay type: ADME, organism-based; conditions: read-out: Drug uptake
How it was run: (§2)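 Single 50 mg/kg oral dose in DMSO (5%), Tween 80 (7%), EtOH (3%) in 0.9% saline; groups of three mice killed at 1, 4, 8 and 24 h. Plasma separated by brief centrifugation; brain homogenised in acetonitrile; both assayed by LC-MS/MS, brain values corrected for 3% v/w blood content. Mean ± SEM of 3 mice; plasma LLQ 0.010 μM.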

[4] = AUC (0 to infinity) in mouse plasma at 50 mg/kg, po administered as single dose via gavage by liquid chromatography/tandem mass spectrometric analysis; assay type: ADME, organism-based; design: dose 50 mg/kg, time infinity, route oral; how it was run: as §1
[5] = Stability in mouse liver microsomes assessed as compound remaining at 1.5 uM in presence of NADPH measured after 60 mins by liquid chromatography/tandem mass spectrometric analysis; assay type: ADME, microsome; conditions: read-out: Stability
How it was run: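 Pooled liver microsomes (0.5 mg/mL) are preincubated 5 min at 37 °C in 0.16 M KH2PO4 with 1 mM NADPH, then test compound is added at 1.5 μM. Aliquots are quenched with 4 volumes of acetonitrile at 0, 5, 10, 15, 30 and 60 min and analyzed by LC-MS/MS. Percent remaining at 5 or 60 min is given when t1/2 is outside the 5–60 min range. Controls: testosterone, dextromethorphan.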

[6] = Drug level in mouse plasma at 50 mg/kg, po administered as single dose via gavage measured at 1 hr post dose by liquid chromatography/tandem mass spectrometric analysis; assay type: ADME, organism-based; how it was run: as §2
[7] = Drug level in mouse plasma at 50 mg/kg, po administered as single dose via gavage measured at 24 hrs post dose by liquid chromatography/tandem mass spectrometric analysis; assay type: ADME, organism-based; how it was run: as §2
[8] = Drug level in Swiss-Webster mouse plasma infected with Trypanosoma brucei brucei TREU667 at 50 mg/kg, po bid administered via gavage for 10 days starting from 21 days post infection measured at 1 hr post last dose; assay type: ADME, organism-based
[9] = Drug level in mouse plasma at 5 mg/kg, ip administered as single dose measured at 1 hr post dose by liquid chromatography/tandem mass spectrometric analysis; assay type: ADME, organism-based
How it was run: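 Single ip dose of 5 mg/kg in 5% DMSO/7% Tween 80/3% EtOH in 0.9% saline, three mice per compound (six for one compound). At 1 h, plasma is separated by centrifugation and brain homogenized in acetonitrile. Both are quantified by LC-MS/MS, with brain corrected for 3% v/w blood. Brain/plasma ratio is reported as mean ± SEM.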

HepG2 = test: Cytotoxicity against human HepG2 cells assessed as growth inhibition after 48 hrs by Alamar blue assay; assay type: cell-based; conditions: Homo sapiens, HepG2, 48 h
How it was run: (§3)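 CRL-8155 lymphoblasts or HepG2 hepatocellular carcinoma cells are exposed 48 h to serial compound dilutions in quadruplicate. Growth is read with Alamar Blue, and 50% and 90% inhibitory concentrations come from nonlinear regression. Quinacrine is the control.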

[10] = Drug level in Swiss-Webster mouse plasma infected with Trypanosoma brucei rhodesiense STIB900 at 50 mg/kg, po bid administered via gavage for 4 days starting from 2 days post infection measured at 6 hrs post last dose; assay type: ADME, organism-based
How it was run: (§4)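 Female Swiss-Webster mice (ND4 outbred, 6−8 weeks), groups of five, infected day 0 with 1 × 10^4 T. b. rhodesiense STIB900; 50 mg/kg oral gavage every 12 h days 2−5 (eight doses) in 200 μL DMSO 5%, Tween 80 7%, EtOH 3% in 0.9% saline. Tail blood from 3 mice before dose 7, then 1 and 6 h post-dose, spotted on cards, LC-MS/MS.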

[11] = system: Trypanosoma brucei brucei; test: Anti-parasitic activity against Trypanosoma brucei brucei TREU667 infected in mouse assessed as reduction in parasitemia at 50 mg/kg, bid administered via oral gavage on day 21 to 30 post infection measured on day 180 by microscopic method; assay type: functional, organism-based
How it was run: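 Groups of five mice are infected on day 0 with 1 × 10^4 parasites to give a chronic infection. From day 21, mice receive 50 mg/kg orally b.i.d. for 10 days (20 doses) in 200 μL of 60% Phosal 53 MCT/30% PEG400/10% EtOH; a vehicle-only group runs alongside. Tail blood slides are examined microscopically until 180 days postinfection. Three mice are sampled before dose 15 and at 1 and 6 h after.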

[12] = Cytotoxicity against human CRL8155 cells assessed as growth inhibition after 48 hrs by Alamar blue assay; assay type: cell-based; conditions: Homo sapiens, CRL8155, 48 h; how it was run: as §3
[13] = Drug level in mouse plasma at 50 mg/kg, po administered as single dose via gavage measured at 4 hrs post dose by liquid chromatography/tandem mass spectrometric analysis; assay type: ADME, organism-based; how it was run: as §2
[14] = AUC (0 to infinity) in mouse brain at 50 mg/kg, po administered as single dose via gavage by liquid chromatography/tandem mass spectrometric analysis; assay type: ADME, organism-based; design: dose 50 mg/kg, time infinity, route oral; how it was run: as §1
[15] = Selectivity index, ratio of EC50 for human CRL8155 cells to EC50 for Trypanosoma brucei brucei BF427; assay type: toxicity; conditions: read-out: Ratio EC50
[16] = Drug level in Swiss-Webster mouse plasma infected with Trypanosoma brucei brucei TREU667 at 50 mg/kg, po bid administered via gavage for 10 days starting from 21 days post infection measured at 6 hrs post last dose; assay type: ADME, organism-based
[17] = system: Trypanosoma brucei rhodesiense; test: Antiparasitic activity against Trypanosoma brucei rhodesiense STIB900 infected in Swiss-Webster mouse assessed as reduction in parasitemia at 50 mg/kg, po bid administered via gavage from day 2 to 5 post infection measured on day 60 by microscopic method; assay type: functional, organism-based
How it was run: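 Female Swiss-Webster (ND4 outbred) mice, 6–8 weeks old, five per group, are infected on day 0 with 1 × 10^4 parasites. Dosing is 50 mg/kg by oral gavage every 12 h on days 2–5 (eight doses) in 200 μL of 5% DMSO/7% Tween 80/3% EtOH in 0.9% saline. Tail blood is examined microscopically for 60 days, and mice become parasitemic are euthanized. Three mice are sampled before dose 7 and at 1 and 6 h after for plasma levels.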

[18] = Drug level in mouse brain at 50 mg/kg, po administered as single dose via gavage measured at 8 hrs post dose by liquid chromatography/tandem mass spectrometric analysis; assay type: ADME, organism-based; conditions: read-out: Drug uptake; how it was run: as §2
Plasma = test: Drug level in Swiss-Webster mouse plasma infected with Trypanosoma brucei rhodesiense STIB900 at 50 mg/kg, po bid administered via gavage for 4 days starting from 2 days post infection measured on day 3 prior to dose 7; assay type: ADME, organism-based; conditions: in vivo; how it was run: as §4

Question: With `O=C(Nc1ccc2sc(-c3ccc(F)c(F)c3)nc2c1)N1CC[C@H](F)C1` as the molecule, how does the EC50 [1] read?
Answer: 0.0348 µM

Question: What about the EC90 [1] of the same molecule?
Answer: 0.0548 µM

Question: And the Cmax [2]?
Answer: 54.8 µM

Question: And the concentration at 4 h [3]?
Answer: 45.2 µM

Question: What about the AUC(0-inf) [4] of the same molecule?
Answer: 180 µM·h

Question: And the remaining at 1 h, 1.5 µM [5]?
Answer: 73%

Question: And the concentration at 1 h [6]?
Answer: 27.1 µM

Question: And the concentration at 24 h [7]?
Answer: 0.01 µM

Question: And the concentration at 1 h [8]?
Answer: 23.1 µM

Question: What about the concentration at 1 h [9] of the same molecule?
Answer: 2.27 µM

Question: And the EC50 (HepG2)?
Answer: > 50 µM

Question: What about the concentration at 6 h [10] of the same molecule?
Answer: 15 µM

Question: What about the Activity [11] of the same molecule?
Answer: Active

Question: And the EC50 [12]?
Answer: > 50 µM

Question: And the concentration at 4 h [13]?
Answer: 10.2 µM

Question: And the AUC(0-inf) [14]?
Answer: 719 µM·h

Question: What about the selectivity ratio [15] of the same molecule?
Answer: > 1440

Question: What about the concentration at 6 h [16] of the same molecule?
Answer: 26.7 µM

Question: And the Activity [17]?
Answer: Active

Question: What about the concentration at 8 h [18] of the same molecule?
Answer: 48.1 µM

Question: And the concentration (Plasma)?
Answer: 9.1 µM
